Here are results for twelve compounds from ChEMBL document CHEMBL2146475, “A novel bitriazolyl acyclonucleoside endowed with dual antiproliferative and immunomodulatory activity” (J Med Chem, 2012).

For assay [1], the system named is MIA PaCa-2. Nature of the assay: Cytotoxicity against multidrug-resistant human MIAPaCa2 cells assessed as cell viability at 50 uM after 48 hrs by MTT assay. Format: functional, cell-based. A digest of the protocol:
(§1)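 Cells left untreated or incubated at 50 μM for 48 h, with gemcitabine 50 μM as reference. Viability read by MTT.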

Assay [2] deals with MIA PaCa-2. Nature of the assay: Cytotoxicity against multidrug-resistant human MIAPaCa2 cells assessed as cell viability after 48 hrs by MTT assay. The assay is classed as functional, cell-based. A digest of the protocol: (§2)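 Cells left untreated or incubated with compound over 50 nM to 200 μM for 48 h. Viability read by MTT. Values are mean SE of three independent experiments, and IC50 is taken from the dose-response curves.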

Assay [3] has as its system MIA PaCa-2. Nature of the assay: Induction of apoptosis in multidrug-resistant human MIAPaCa2 cells assessed as late apoptotic cells after 48 hrs using AnnexinV-FITC conjugated 7- AAD staining by flow cytometry (reference value: 0.21%). The assay is classed as functional.
Assay [4] has as its system MIA PaCa-2. Nature of the assay: Cell cycle arrest in multidrug-resistant human MIAPaCa2 cells assessed as accumulation at sub-G0/G1 phase after 48 hrs by propidium iodide staining based FACS flow cytometry (reference value: 1.17%). Format: functional.
Assay [5] has as its system Capan-2. Kind of assay: Cytotoxicity against human Capan2 cells assessed as cell viability after 48 hrs by MTT assay. The assay is classed as functional, cell-based. A digest of the protocol:
as §2
Background: Tetrazolium dyes change colour on reduction, which living cells bring about.

For assay [6], the system named is Dendritic cell. Kind of assay: Immunostimulatory activity against wild type C57BL/6 mouse bone marrow dendritic cells assessed as increase in IL-12p40 level at 3 to 10 uM after 24 hrs by ELISA. The assay is classed as functional, cell-based. A digest of the protocol: (§3)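 Bone marrow dendritic cells from wild-type, TLR3−/−, TLR7−/− and TLR9−/− mice, left untreated or stimulated with different doses for 24 h. IL-12p40 protein in culture supernatants measured by ELISA.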
On the technique in general: ELISA stands for enzyme-linked immunosorbent assay.

The target of assay [7] is T1, Toll-like receptor 7 (Mus musculus) (UniProt P58681).
T1 sequence (whole entry): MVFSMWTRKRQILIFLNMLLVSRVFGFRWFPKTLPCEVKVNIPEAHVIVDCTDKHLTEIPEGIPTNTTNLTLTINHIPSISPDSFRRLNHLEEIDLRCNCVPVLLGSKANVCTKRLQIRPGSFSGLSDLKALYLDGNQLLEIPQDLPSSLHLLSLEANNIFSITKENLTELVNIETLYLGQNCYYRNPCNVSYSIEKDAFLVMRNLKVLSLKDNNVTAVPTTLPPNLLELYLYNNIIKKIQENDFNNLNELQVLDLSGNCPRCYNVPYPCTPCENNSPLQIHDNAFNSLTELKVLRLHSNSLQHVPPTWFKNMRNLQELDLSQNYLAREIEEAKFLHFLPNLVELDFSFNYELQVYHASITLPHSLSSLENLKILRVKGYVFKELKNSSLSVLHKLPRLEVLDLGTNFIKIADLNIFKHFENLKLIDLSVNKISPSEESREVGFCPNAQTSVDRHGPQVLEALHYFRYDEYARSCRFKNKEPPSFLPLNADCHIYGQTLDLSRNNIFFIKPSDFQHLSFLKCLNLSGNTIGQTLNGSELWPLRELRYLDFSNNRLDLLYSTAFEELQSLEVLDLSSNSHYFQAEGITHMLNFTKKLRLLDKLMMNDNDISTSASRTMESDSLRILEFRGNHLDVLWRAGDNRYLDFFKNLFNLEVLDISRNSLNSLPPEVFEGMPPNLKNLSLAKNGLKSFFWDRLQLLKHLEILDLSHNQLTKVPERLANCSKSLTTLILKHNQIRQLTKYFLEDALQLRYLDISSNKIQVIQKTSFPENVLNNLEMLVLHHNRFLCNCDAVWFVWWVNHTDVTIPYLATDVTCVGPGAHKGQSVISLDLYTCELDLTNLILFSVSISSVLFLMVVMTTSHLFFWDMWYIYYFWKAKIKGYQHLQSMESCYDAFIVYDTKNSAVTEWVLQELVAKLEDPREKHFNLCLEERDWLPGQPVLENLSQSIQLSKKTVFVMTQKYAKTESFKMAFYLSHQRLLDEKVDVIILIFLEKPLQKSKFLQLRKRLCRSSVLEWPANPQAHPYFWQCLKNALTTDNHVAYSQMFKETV
Kind of assay: Activation of TLR7 in C57BL/6 mouse bone marrow dendritic cells assessed as increase of IL6 production after 24 hrs by ELISA. Format: cell-based. The procedure, abridged: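 Bone marrow dendritic cells from wild-type mice, left untreated or stimulated with two doses for 24 h. IL-6 in culture supernatants measured by ELISA. Mean SD of four mice per group.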

The test system of assay [8] is MIA PaCa-2. Kind of assay: Induction of apoptosis in multidrug-resistant human MIAPaCa2 cells assessed as early apoptotic cells after 48 hrs using AnnexinV-FITC conjugated 7- AAD staining by flow cytometry (reference value: 2.54%). Format: functional.
In assay [9] the test system is MIA PaCa-2. Nature of the assay: Induction of apoptosis in multidrug-resistant human MIAPaCa2 cells assessed as increase in DNA/histone nucleosome release after 48 hrs by ELISA relative to control. Format: functional. The procedure, abridged: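 MiaPaCa-2 cells treated 48 h, with untreated and gemcitabine references. Cytoplasmic DNA/histone nucleosome release detected by ELISA and compared with untreated cells. Run in triplicate.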

The test system of assay [10] is PANC-1. Kind of assay: Cytotoxicity against human PANC1 cells assessed as cell viability at 50 uM after 48 hrs by MTT assay. Format: functional, cell-based. A digest of the protocol: as §1
Assay [11] deals with PANC-1. Kind of assay: Cytotoxicity against human PANC1 cells assessed as cell viability after 48 hrs by MTT assay. Format: functional, cell-based. The procedure, abridged: as §2
The test system of assay [12] is Capan-2. Nature of the assay: Cytotoxicity against human Capan2 cells assessed as cell viability at 50 uM after 48 hrs by MTT assay. Format: functional, cell-based. The procedure, abridged:
as §1

Assay [13] concerns Dendritic cell. Kind of assay: Immunostimulatory activity against TLR3-deficient C57BL/6 mouse bone marrow dendritic cells assessed as increase in IL-12p40 level at 3 to 10 uM after 24 hrs by ELISA. The assay is classed as functional, cell-based. A digest of the protocol: as §3
The subject of assay [14] is MIA PaCa-2. Nature of the assay: Induction of apoptosis in multidrug-resistant human MIAPaCa2 cells assessed as increase in caspase-3/7 activity after 48 hrs by caspase-Glo 3/7 assay. Format: functional, cell-based. A digest of the protocol:
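MiaPaCa-2 cells treated 48 h, with untreated and gemcitabine references. Caspase-3/7 activity measured. Run in triplicate.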

The subject of assay [15] is HeLa. Kind of assay: Cytotoxicity against human HeLa cells assessed as cell viability at 50 uM after 48 hrs by MTT assay. The assay is classed as functional, cell-based. The procedure, abridged:
as §1

Assay [16] concerns MIA PaCa-2. Nature of the assay: Induction of apoptosis in multidrug-resistant human MIAPaCa2 cells assessed as necrotic cells after 48 hrs using AnnexinV-FITC conjugated 7- AAD staining by flow cytometry (reference value: 0.17%). Format: functional. In general terms: A flow cytometer gives signals particle by particle.
In assay [17] the test system is PC-3. Nature of the assay: Cytotoxicity against human PC3 cells assessed as cell viability after 48 hrs by MTT assay. The assay is classed as functional, cell-based. A digest of the protocol: as §2
The subject of assay [18] is MCF7. Nature of the assay: Cytotoxicity against human MCF7 cells assessed as cell viability after 48 hrs by MTT assay. The assay is classed as functional, cell-based. A digest of the protocol: as §2
Assay [19] relates to MCF7. Kind of assay: Cytotoxicity against human MCF7 cells assessed as cell viability at 50 uM after 48 hrs by MTT assay. Format: functional, cell-based. The procedure, abridged:
as §1

Assay [20] concerns HeLa. Kind of assay: Cytotoxicity against human HeLa cells assessed as cell viability after 48 hrs by MTT assay. Format: functional, cell-based. A digest of the protocol: as §2
Assay [21] relates to Dendritic cell. Nature of the assay: Immunostimulatory activity against TLR9-deficient C57BL/6 mouse bone marrow dendritic cells assessed as increase in IL-12p40 level at 3 to 10 uM after 24 hrs by ELISA. The assay is classed as functional, cell-based. The procedure, abridged:
as §3

Assay [22] relates to Dendritic cell. Nature of the assay: Immunostimulatory activity against TLR7-deficient C57BL/6 mouse bone marrow dendritic cells assessed as increase in IL-12p40 level at 10 uM after 24 hrs by ELISA. The assay is classed as functional, cell-based. A digest of the protocol:
as §3

Assay [23] has as its system PC-3. Kind of assay: Cytotoxicity against human PC3 cells assessed as cell viability at 50 uM after 48 hrs by MTT assay. The assay is classed as functional, cell-based. A digest of the protocol:
as §1

Active and inactive are the calls of the source. The rule behind the calls is not given here.

Consider `COC(=O)c1nc(-c2cn(Cc3ccc4ccccc4c3)nn2)n(COCCOC(C)=O)n1`, for which the result in the assay with MIA PaCa-2 [1] was inactive.
Turning to `COC(=O)c1nc(-c2cn(Cc3ccc4ccc5cccc6ccc3c4c56)nn2)nn1COCCOC(C)=O`, the outcome with MIA PaCa-2 [1] was inactive.
Regarding `COC(=O)c1nc(-c2cn(Cc3ccc4ccc5cccc6ccc3c4c56)nn2)n([C@@H]2O[C@H](COC(C)=O)[C@@H](OC(C)=O)[C@H]2OC(C)=O)n1`, the outcome in the assay on MIA PaCa-2 [2] was inactive.
Take `COC(=O)c1nc(-c2cn(-c3ccc4ccc5cccc6ccc3c4c56)nn2)n(COCCOC(C)=O)n1`: the outcome in the assay on MIA PaCa-2 [1] was inactive.
`COC(=O)c1nc(-c2cn(Cc3ccc4ccc5cccc6ccc3c4c56)nn2)n(COCCOC(C)=O)n1`: the Activity in the assay on MIA PaCa-2 [3] was 22.44%; in the assay on MIA PaCa-2 [4] it was 36.9%; in the assay on Capan-2 [5] it was “Dose-dependent effect”; in assay [7] it was “Dose-dependent effect”; with MIA PaCa-2 [8], 28.48%; with PANC-1 [11], “Dose-dependent effect”. Further, the Activity entry is “Dose-dependent effect” in the assay with MIA PaCa-2 [2]; 0.41% with MIA PaCa-2 [16]; “Dose-dependent effect” with PC-3 [17]; “Dose-dependent effect” in the assay with MCF7 [18]; “Dose-dependent effect” in the assay with HeLa [20]. Also, the half-inhibitory concentration (IC50) is ≤ 10 µM in the assay with Capan-2 [5] (Capan-2, 48 h); ≤ 10 µM with PANC-1 [11] (PANC-1, 48 h); ≤ 10 µM with MIA PaCa-2 [2] (MIA PaCa-2, 48 h); ≤ 10 µM in the assay on PC-3 [17] (PC-3, 48 h); ≤ 10 µM in the assay with MCF7 [18] (MCF7, 48 h); ≤ 10 µM in the assay on HeLa [20]. Moreover, the outcome in the assay with Dendritic cell [6], in the assay with MIA PaCa-2 [1], with PANC-1 [10], in the assay on Capan-2 [12], in the assay with Dendritic cell [13] and in the assay on MIA PaCa-2 [14] was Active. Further, the outcome with HeLa [15], in the assay on MCF7 [19], with Dendritic cell [21] and in the assay with PC-3 [23] was Active. In the assay on MIA PaCa-2 [9], the “fold change (FC)” value is listed as 15. Further, in the assay on Dendritic cell [22], the outcome was inactive.
For `COC(=O)c1nc(-c2cn(Cc3ccccc3)nn2)n(COCCOC(C)=O)n1`, the outcome with MIA PaCa-2 [1] was inactive.
For the compound `NC(=O)c1nc(-c2cn(Cc3ccc4ccc5cccc6ccc3c4c56)nn2)n(COCCO)n1`, the result in the assay on MIA PaCa-2 [2] was Active.
With `COC(=O)c1nc(-c2cn(Cc3ccc4cc5ccccc5cc4c3)nn2)n(COCCOC(C)=O)n1`, the result in the assay on MIA PaCa-2 [1] was inactive.
The same measure, in the same setting: to `COC(=O)c1nc(Nc2ccc3ccc4cccc5ccc2c3c45)n(COCCOC(C)=O)n1` belongs “inactive”.
On the same count and under the same terms, the same measure for `COC(=O)c1nc(CCc2ccc3ccc4cccc5ccc2c3c45)n(COCCOC(C)=O)n1`: “inactive”; for `COC(=O)c1nc(C#Cc2ccc3ccc4cccc5ccc2c3c45)n(COCCOC(C)=O)n1`: “inactive”.
For the compound `Nc1ccn([C@@H]2O[C@H](CO)[C@@H](O)C2(F)F)c(=O)n1` [GEMCITABINE], the Activity in the assay with MIA PaCa-2 [3] was found to be 0.86%; in the assay on MIA PaCa-2 [4] it was 7.9%; in the assay with MIA PaCa-2 [8], 10.47%; in the assay with MIA PaCa-2 [16], 0.35%. Moreover, the outcome in the assay on MIA PaCa-2 [9] and with MIA PaCa-2 [14] was Active.

In general, IC50 refers to the concentration at which inhibition is half-maximal.
